Results as given in ChEMBL document CHEMBL4004830 (J Med Chem, 2017).

Experiment: Oral bioavailability in BALB/c mouse at 10 mg/kg measured up to 24 hrs by LC-MS/MS analysis
Format: ADME, organism-based
Details: in vivo
Summary of the method: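 Single-dose pharmacokinetics in male animals: albino Wistar rats given 5 mg/kg IV or 20 mg/kg PO, and BALB/c mice given 2 mg/kg IV or 10 mg/kg PO.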

Cc1nc(NC2CCCC2)sc1-c1ccnc(Nc2ccc(N3CCOCC3)cn2)n1
bioavailability: 100%
